Compounds with a hit are over-represented: about 1.3% of the library has one in this group of screens.
JMJD2C inh: blocks human GASC-1 demethylase activity; GST-JMJD2C(1-420) H3K9me3 demethylation, DELFIA europium; Q9H3R0; inhibition, % at 2.35 µM; hit rate 0.069% among 330,000;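 active = more than half of a compound's replicate wells show inhibition beyond 50%, single wells judged on their own value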;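 note: signal counts dimethyl H3K9 product captured on neutravidin plate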
EP2 antag: inhibitors of human EP2 prostaglandin E2 receptor | P43116 | C6 glioma cells expressing human EP2, cAMP TR-FRET; cells stimulated with saturating PGE2 | inhibition, % at 25 µM | hit rate 0.52% among 260,000 | AID 1422;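 active = percent inhibition above 40 after rounding to a whole number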;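 note: rat C6 glioma host cells with rolipram phosphodiesterase inhibitor present; the protocol text gives 20 µM as final concentration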
Target sequence (P43116 whole entry, looked up): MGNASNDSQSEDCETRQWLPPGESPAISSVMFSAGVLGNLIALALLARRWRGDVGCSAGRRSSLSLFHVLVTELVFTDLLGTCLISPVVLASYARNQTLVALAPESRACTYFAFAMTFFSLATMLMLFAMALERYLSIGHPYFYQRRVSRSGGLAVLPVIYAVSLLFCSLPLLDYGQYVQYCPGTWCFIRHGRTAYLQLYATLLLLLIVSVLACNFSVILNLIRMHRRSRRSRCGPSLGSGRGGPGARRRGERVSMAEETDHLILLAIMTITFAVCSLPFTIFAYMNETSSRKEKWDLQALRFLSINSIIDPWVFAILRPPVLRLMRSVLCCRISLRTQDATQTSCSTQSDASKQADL
NR2E3 ag-1: human photoreceptor-specific nuclear receptor agonism | Q9Y5X4 | CHO-S Gal4-NCOR/VP16-NR2E3 two-hybrid, luciferase | inhibition of corepressor binding, % at 3.98 µM | hit rate 0.35% among 360,000 | AID 602229;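 active = inhibition above the mean of all tested compounds plus 3 SD, cut at about 70% in these data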;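 note: higher means lower luciferase signal from less NR2E3 corepressor binding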
EP2 modulator: EP2 receptor (human) modulation; P43116; EP2-expressing cells, cAMP HTRF FRET, PGE2 co-stimulation; induction, % at 25 µM; hit rate 0.83% among 260,000;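 active = compounds whose cAMP rise, as percent of the full-agonist control response, exceeds 60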;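 note: rat C6 glioma line stably carrying human EP2 under a CMV promoter; the protocol text gives 20 µM as final concentration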
Furin inh: blocks human furin protease activity; P09958; purified furin, fluorogenic substrate cleavage; inhibition, % at 20 µM or 30 µM; hit rate 0.061% among 220,000; in the data active = inhibition above about 25%
NR2E3 ag-2: NR2E3 (human) agonism. Q9Y5X4. GST-NR2E3/biotin-RetCOR TR-FRET, 1536-well. inhibition of corepressor binding, % at 4.78 µM. hit rate 0.12% among 320,000;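 active = percent inhibition above the cutoff of mean plus 3 SD of all tested compounds, set per screening campaign, cut at about 20% in these data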
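Test system – NR2E3–RetCOR corepressor complex · Quantity – NR2E3 fusion 1.35 nM · Buffer or medium – Tris pH 7.5 · Incubation – Compound–protein incubation for 5 h at 4 °C · Technique – TR-FRET, Eu(K)-anti-GST donor, streptavidin-D2 acceptor, ex 340, em 617/671 nm · Evaluation – percent inhibition of 671/617 nm emission ratio versus biotin and DMSO controls · Plate – 1536-well format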
EP2 confirm: EP2 receptor cAMP induction, counter-screens negative; C6 glioma EP2 cells, cAMP HTRF induction; plus low (about EC15) PGE2 agonist; calls only at 20 µM (by protocol); shares compounds with EP2 modulator; AID 1080; hit rate 47% among 1,300;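 active = cAMP induction above 50% in the main assay while under 30% in all four parallel counter assays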;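 note: rat C6 glioma cells stably expressing human EP2 receptor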
Hits are given with their value.

What do the screens show for `CC(C)c1nc(SCc2c(F)cccc2Cl)c2c(=O)n(C)c(=O)n(C)c2n1`?
JMJD2C inh: inactive; EP2 antag: inactive; NR2E3 ag-1: inactive; EP2 modulator: 80; Furin inh: inactive; NR2E3 ag-2: inactive; EP2 confirm: active

What do the screens show for `COC(=O)c1ccc(CSc2ncnc3c2oc2ccccc23)o1`?
JMJD2C inh: inconclusive; EP2 antag: inactive; NR2E3 ag-1: inactive; EP2 modulator: 66; Furin inh: inactive; NR2E3 ag-2: inactive; EP2 confirm: inactive

Results for CCOc1ccc(OCC)c(NC(=O)CN2CCN(c3ccc(C)cc3C)CC2)c1 ?
JMJD2C inh: inactive; NR2E3 ag-1: inactive; EP2 modulator: 79; Furin inh: inactive; NR2E3 ag-2: inactive; EP2 confirm: active

Results for C#CCn1c(S(=O)(=O)Cc2ccc(C)cc2)nc(-c2ccccc2)c1-c1ccccc1 ?
JMJD2C inh: inactive; EP2 antag: inactive; NR2E3 ag-1: inactive; EP2 modulator: inactive; Furin inh: inactive; NR2E3 ag-2: inactive

How did CC(=O)c1cc(C#N)c(SCc2ccccc2)nc1C do in these assays?
JMJD2C inh: inactive; EP2 antag: inactive; NR2E3 ag-1: inactive; EP2 modulator: 72; Furin inh: inactive; NR2E3 ag-2: inactive; EP2 confirm: active

How did C#CCn1c(S(=O)(=O)Cc2ccccc2Cl)nc(-c2ccccc2)c1-c1ccccc1 do in these assays?
JMJD2C inh: inactive; EP2 antag: inactive; NR2E3 ag-1: inactive; EP2 modulator: 72; Furin inh: inactive; NR2E3 ag-2: inactive; EP2 confirm: active

How did FC(F)(F)c1cc(-c2ccccc2)nc(N2CCOCC2)n1 do in these assays?
JMJD2C inh: inactive; EP2 antag: inactive; NR2E3 ag-1: inactive; EP2 modulator: 65; Furin inh: inactive; NR2E3 ag-2: inactive; EP2 confirm: inactive

Results for COc1cc(C=O)ccc1OC(=O)c1ccc(C(C)C)cc1 ?
JMJD2C inh: inactive; EP2 antag: inactive; NR2E3 ag-1: inactive; EP2 modulator: 74; Furin inh: inactive; NR2E3 ag-2: inactive; EP2 confirm: inactive

Results for CCC(C)C(NC(=O)CCn1nc(C)cc1C)c1nc2cccnc2n1C(C)C (stereo unspecified) ?
EP2 antag: inactive; EP2 modulator: inactive

How did CC(=O)Nc1ccc(NC(=O)CCc2nc3sc4c(c3c(=O)[nH]2)CCCC4)cc1 do in these assays?
JMJD2C inh: inactive; NR2E3 ag-1: inactive; NR2E3 ag-2: inactive

What do the screens show for `c1ccc(Oc2nc3ccccc3n3cccc23)cc1`?
JMJD2C inh: inactive; EP2 antag: inactive; NR2E3 ag-1: inactive; EP2 modulator: 65; Furin inh: inactive; NR2E3 ag-2: inactive; EP2 confirm: inactive

Results for O=C(c1cnccn1)N(Cc1ccc(Cl)cc1)Cc1cc2cc3c(cc2[nH]c1=O)OCCO3 ?
EP2 antag: inactive; EP2 modulator: inactive

Results for Cc1noc(C)c1COC(=O)C(c1ccccc1)c1ccccc1 ?
JMJD2C inh: inactive; EP2 antag: inactive; NR2E3 ag-1: inactive; EP2 modulator: 75; Furin inh: inactive; NR2E3 ag-2: inactive; EP2 confirm: inactive

Results for CC(=O)c1c(C)[nH]c(C(=O)COc2cc(C)cc(C)c2)c1C ?
JMJD2C inh: inactive; EP2 antag: inactive; NR2E3 ag-1: inactive; EP2 modulator: inactive; Furin inh: inactive; NR2E3 ag-2: inactive

What do the screens show for `Cc1cccc(N=N/C(=C\O)C(=O)c2ccc(Br)cc2)c1`?
JMJD2C inh: inactive; EP2 antag: inactive; NR2E3 ag-1: inactive; EP2 modulator: 97; Furin inh: inactive; NR2E3 ag-2: inactive; EP2 confirm: active

How did CCOC(=O)CNC(=O)c1ccc2c(c1)OCCO2 do in these assays?
JMJD2C inh: inactive; EP2 antag: inactive; NR2E3 ag-1: inactive; EP2 modulator: 69; Furin inh: inactive; NR2E3 ag-2: inactive; EP2 confirm: inactive

Results for Cc1oc2ncnc(N)c2c1C ?
JMJD2C inh: inactive; EP2 antag: inactive; NR2E3 ag-1: inactive; EP2 modulator: inactive; Furin inh: inactive; NR2E3 ag-2: inactive

Results for O=c1c2ccc(F)cc2sn1-c1ccccc1 ?
NR2E3 ag-1: inactive

Results for CCN(c1ccccc1)S(=O)(=O)c1ccc(Cl)nc1 ?
JMJD2C inh: inactive; EP2 antag: inactive; NR2E3 ag-1: inactive; EP2 modulator: inactive; Furin inh: inactive; NR2E3 ag-2: inactive

How did COc1ccc(C2(C(=O)N(C)c3nc4c(s3)CCc3occc3-4)CC2)cc1 do in these assays?
EP2 antag: inactive; EP2 modulator: inactive

Results for CCC1CCc2c(sc3ncnc(N4CCOCC4)c23)C1 (stereo unspecified) ?
JMJD2C inh: inactive; EP2 antag: inactive; NR2E3 ag-1: inactive; EP2 modulator: inactive; Furin inh: inactive; NR2E3 ag-2: inactive; EP2 confirm: active

Results for O=[N+]([O-])c1ccc(N2CCOCC2)c([N+](=O)[O-])c1 ?
NR2E3 ag-1: inactive

Results for C1=C(c2ccccc2)Nc2ccccc2N=C1c1ccccc1 ?
JMJD2C inh: inactive; EP2 antag: inactive; NR2E3 ag-1: inactive; EP2 modulator: 66; Furin inh: inactive; NR2E3 ag-2: inactive; EP2 confirm: active

Results for COc1ccc2c(c1)C(C)=CC(C)(C)N2S(=O)(=O)c1ccc(Br)cc1 ?
JMJD2C inh: inactive; EP2 antag: inactive; NR2E3 ag-1: inactive; EP2 modulator: 69; Furin inh: inactive; NR2E3 ag-2: inactive; EP2 confirm: active

What do the screens show for `COC(=O)c1sc(S(=O)(=O)Nc2c(C)nn(C)c2C)c(C(=O)OC)c1C`?
NR2E3 ag-1: inactive

How did CCCCc1nc(N2CCOCC2)c(C#N)c2c1CCCC2 do in these assays?
JMJD2C inh: inactive; EP2 antag: inactive; NR2E3 ag-1: inactive; EP2 modulator: 79; Furin inh: inactive; NR2E3 ag-2: inactive; EP2 confirm: inactive

Results for Cc1ccc(N=Nc2c(N)[nH]n3c(=O)c4c(nc23)CCCC4)cc1 ?
JMJD2C inh: inactive; EP2 modulator: 81; Furin inh: inactive; EP2 confirm: active

Results for c1ccc(Nc2nc(N3CCNCC3)nc(N3CCOCC3)n2)cc1 ?
JMJD2C inh: inactive; EP2 antag: inactive; NR2E3 ag-1: inactive; EP2 modulator: 67; Furin inh: inactive; NR2E3 ag-2: inactive; EP2 confirm: inactive

How did COc1ccc(-c2nc(SCc3ccc(C#N)cc3)[nH]c(=O)c2C#N)cc1 do in these assays?
JMJD2C inh: inactive; NR2E3 ag-1: inactive; NR2E3 ag-2: inactive

What do the screens show for `Cc1ccc(NC(=O)c2cnccn2)c(Br)c1`?
JMJD2C inh: inactive; NR2E3 ag-1: inactive; NR2E3 ag-2: inactive

How did Cc1cc(C)c2[nH]c(=O)c(CN(CCN(C)C)C(=S)NCCc3ccccc3)cc2c1 do in these assays?
EP2 antag: inactive; EP2 modulator: inactive

Screening data (PubChem BioAssay)
